Tests used:
BRD4 (BD1,2) = BRD4 (BD1,2) (Homo sapiens, UniProt O60885); test: BROMOScan competitive binding affinity, BRD4; details: for fold improvement in Kd values: relative to smaller 2-substitutions (13, 14); for fold decrease of potency in binding affinity (Kd): relative to 17
[1] = Pharmacokinetics in CD-1 mice; format: in vivo; details: po 10 mg/kg, n=3
Outline: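 CD-1 mice received a single 10 mg/kg oral dose, n = 3. AUC0−∞ (h·ng/mL) was reported together with t1/2, Cmax, Vss, CLp and F%. For oral bioavailability, an intravenous arm dosed at 2 mg/kg was also run.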

In the case of Cc1noc(C)c1-c1ccc2nc(N(C)CCN(C)C)nc(NCc3cccc(Cl)c3)c2c1 [compound 15], the “fold improvement in Kd values” (BRD4 (BD1,2)) is reported as ~ 20 fold.

For Cc1noc(C)c1-c1ccc2nc(N3CCN(C)CC3)nc(NCc3cccc(Cl)c3)c2c1 [compound 16], the “fold improvement in Kd values” (BRD4 (BD1,2)) was ~ 20 fold.

In the case of Cc1noc(C)c1-c1ccc2c(NCc3cccc(Cl)c3)nc(N3CCN(CCN(C)C)CC3)nc2c1 [compound 40], the “fold decrease of potency in binding affinity (Kd)” value (“fold decrease of potency” below) (BRD4 (BD1,2)) is reported as ~ 12 fold.

For CN(C)CCN1CCN(c2nc(NCc3cccc(Cl)c3)c3cc(-c4ccc(=O)n(C)c4)ccc3n2)CC1 [compound 48], the “AUC0−∞” value [1] was “no exposure”.

For Cc1noc(C)c1-c1ccc2nc(N3CCN(CCN(C)C)CC3)nc(NCc3ccc(Cl)cc3)c2c1 [compound 51], the “fold decrease of potency” value (BRD4 (BD1,2)) was ~ 9 fold.

In the case of Cc1noc(C)c1-c1ccc2nc(N3CCN(CCN(C)C)CC3)nc(N(C)Cc3cccc(Cl)c3)c2c1 [compound 57], the “fold decrease of potency” value (BRD4 (BD1,2)) is reported as 2–3 fold.
